Key:
[1] = test system: Schistosoma mansoni; experiment: Antischistosomal activity against Schistosoma mansoni NTS incubated for 72 hrs; type: functional, organism-based
How it was run: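 NTS from mechanically transformed cercariae (Liberian strain), 100 per well in Medium 199 + 5% iFCS, penicillin/streptomycin, preincubated 12–24 h at 37°C, 5% CO2. Exposed to 0.37–90 μg/ml (threefold steps) for 72 h. Scored microscopically on a viability scale (death, motility, morphology). DMSO control; duplicates, at least three experiments; IC50 from viability scores.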

[2] = test system: Schistosoma mansoni; experiment: Antischistosomal activity against adult Schistosoma mansoni schistosomes incubated for 72 hrs; type: functional, organism-based
[3] = Selectivity index, ratio of IC50 for rat L6 cells to IC50 for adult Schistosoma mansoni schistosomes
How it was run: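 Ratio of L6 IC50 to adult S. mansoni IC50, both from the assays above.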

[4] = test system: L6; experiment: Cytotoxicity against rat L6 cells incubated for […] hrs by Alamar blue assay; type: cell-based
[5] = test system: Schistosoma mansoni; experiment: Antischistosomal activity against adult Schistosoma mansoni infected NMRI mouse adult infection model assessed as reduction in female worm burden at 400 mg/kg administered as single dose starting from 49 days post infection; type: functional; parameters: scale not given: the % may be the effect or the level left
How it was run: (§1)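 Mice infected subcutaneously with ~100 S. mansoni cercariae (Liberian strain). At day 49 post infection, groups of 4 NMRI mice received a single oral 400 mg/kg dose; 8–10 untreated controls. Total and female worm burden reductions calculated against untreated controls.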

[6] = test system: Schistosoma mansoni; experiment: Antischistosomal activity against adult Schistosoma mansoni infected NMRI mouse adult infection model assessed as reduction in total worm burden at 400 mg/kg administered as single dose starting from 49 days post infection; type: functional; parameters: scale not given: the % may be the effect or the level left; how it was run: as §1
[7] = test system: Schistosoma mansoni; experiment: Antischistosomal activity against adult Schistosoma mansoni schistosomes incubated for 72 hrs in presence of 120 uM Fe(3)-hemin; type: functional, organism-based
How it was run: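 Adult worm motility assay in RPMI 1640 + 5% iFCS at 1.1–30 μg/ml. Fe(III)-hemin held at 120 μM final throughout exposure; hemin stock 1.5 mM in dilute NaOH/PBS pH 7.4. Motility scored, IC50 determined at 72 h. At least three experiments.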

[8] = test system: MRC5; experiment: Cytotoxicity against human MRC5 cells incubated for 48 hrs by resazurin dye reduction assay; type: cell-based; details: MRC5, 48 h
[9] = test system: HeLa; experiment: Cytotoxicity against human HeLa cells incubated for 48 hrs by resazurin dye reduction assay; type: cell-based
[10] = Selectivity index, ratio of IC50 for human MRC5 cells to IC50 for human HeLa cells; type: cell-based; details: MRC5 cells versus HeLa cells, read-out: Ratio IC50
[11] = test system: Schistosoma mansoni; experiment: Antischistosomal activity against adult Schistosoma mansoni infected NMRI mouse juvenile infection model assessed as reduction in total worm burden at 400 mg/kg administered as single dose starting from 21 days post infection; type: functional; parameters: scale not given: the % may be the effect or the level left
How it was run: (§2)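 Juvenile model: NMRI mice infected with ~100 cercariae were given a single oral 400 mg/kg dose on day 21 post infection. Dissected four weeks after treatment, worms sexed and counted. Total and female burden reductions calculated against untreated controls.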

[12] = test system: Schistosoma mansoni; experiment: Antischistosomal activity against adult Schistosoma mansoni infected NMRI mouse juvenile infection model assessed as reduction in female worm burden at 400 mg/kg administered as single dose starting from 21 days post infection; type: functional; parameters: scale not given: the % may be the effect or the level left; how it was run: as §2

Compound | IC50 [1] | IC50 [2] | also measured
C[C@]12OO[C@](C)(OO1)C2CCC(=O)N1CCCCCC1 (stereo not given in full) | 5.5 µM | 50.1 µM | 
C[C@]12OO[C@](C)(OO1)C2CCC(=O)NCCc1ccccc1 (stereo not given in full) | 6.1 µM | 65.6 µM | 
C[C@]12OO[C@](C)(OO1)C2CCC(=O)N1CCCCC1 (stereo not given in full) | 6.6 µM | > 111 µM | 
CC(c1ccc2ccccc2c1)C1[C@]2(C)OO[C@@]1(C)OO2 (stereo not given in full) | 7.1 µM | 35.5 µM | 
C[C@]12OO[C@](C)(OO1)C2CCC(=O)NC1CCCCC1 (stereo not given in full) | 8.9 µM | 66.6 µM | 
C[C@]12OO[C@](C)(OO1)C2CCC(=O)N1CCOCC1 (stereo not given in full) | 10.7 µM | 36.9 µM | 
C[C@]12OO[C@](C)(OO1)C2CCC(=O)NCc1ccccc1 (stereo not given in full) | 10.9 µM | > 102 µM | 
CCOC(=O)CNC(=O)CCC1[C@]2(C)OO[C@@]1(C)OO2 (stereo not given in full) | 11.7 µM | > 104 µM | 
C[C@]12OO[C@](C)(OO1)C2CCC(=O)N1CCCC1 (stereo not given in full) | 13.9 µM | > 117 µM | 
CC(C)NC(=O)CCC1[C@]2(C)OO[C@@]1(C)OO2 (stereo not given in full) | 25.6 µM |  | 
CC12CCC3[C@@](C)(OO[C@]3(c3ccc(Br)cc3)O1)O2 | 1.7 µM | 8.7 µM | Ratio IC50 [3]: 0.9; IC50 [4]: 8.2 µM; Activity [5]: 36.4%; Activity [6]: 31.3%
CCOC(=O)CCC12CCC3(C)O[C@]1(C)OO[C@]2(C)O3 | 3.5 µM | > 105 µM | IC50 [7]: 92.2 µM
Cc1ccc(CC23CCC4(C)O[C@]2(C)OO[C@]3(C)O4)cc1 | 4.5 µM | > 103 µM | Ratio IC50 [3]: >7.7; IC50 [4]: > 103 µM; IC50 [7]: 13.4 µM; Activity [5]: 0%; Activity [6]: 0%
C#CCC12CCC3(C)O[C@]1(C)OO[C@]2(C)O3 | 8.1 µM | 82.4 µM | 
CC12CCC3(Cc4ccc([N+](=O)[O-])cc4)[C@@](C)(OO[C@]3(C)O1)O2 | 9 µM | 12.2 µM | Ratio IC50 [3]: >7.6; IC50 [4]: > 93 µM; Activity [5]: 9.6%; Activity [6]: 4.7%
CC12CCC3[C@@](C)(OO[C@]3(C)O1)O2 | 9 µM | 19.2 µM | 
CC12CCC3[C@@](C)(OO[C@]3(c3ccccc3)O1)O2 | 9.3 µM | 7.7 µM | Ratio IC50 [3]: 1.3; IC50 [4]: 10.3 µM; Activity [5]: 15.2%; Activity [6]: 6.5%
CC12CCC3(Cc4ccccc4)[C@@](C)(OO[C@]3(C)O1)O2 | 13.4 µM | > 109 µM | 
COc1ccc([C@]23OO[C@@]4(C)OC(C)(CCC42)O3)cc1 | 14.4 µM | 11.7 µM | IC50 [8]: 12.4 µM; IC50 [9]: 6 µM; Ratio IC50 [3]: 4.9; IC50 [4]: 58.3 µM; selectivity ratio [10]: 2; Activity [11]: 18.9%; Activity [5]: 82.9%; Activity [6]: 82.8%; Activity [12]: 27.3%
C=CCC12CCC3(C)O[C@]1(C)OO[C@]2(C)O3 | 15.6 µM |  | 
CC12CCC3[C@@](C)(OO[C@]3(c3ccc(Cl)cc3)O1)O2 | 16 µM |  | 
CCCCC12CCC3(C)O[C@]1(C)OO[C@]2(C)O3 | 22.3 µM |  | 
CC12CCC3(CC4CO4)[C@@](C)(OO[C@]3(C)O1)O2 (stereo not given in full) | 22.5 µM |  | 
Cc1ccc([C@]23OO[C@@]4(C)OC(C)(CCC42)O3)cc1 | 45.3 µM |  | 
CC12CCC3(C)[C@@](C)(OO[C@]3(C)O1)O2 | 180 µM |  | 
CC12CCC3(CCC(=O)NC45CC6CC(CC(C6)C4)C5)[C@@](C)(OO[C@]3(C)O1)O2 | 213 µM |  | 
CC12CCC3(CCC(=O)N4CCOCC4)[C@@](C)(OO[C@]3(C)O1)O2 | > 287 µM |  | 
CC12CCC3(CCC(=O)O)[C@@](C)(OO[C@]3(C)O1)O2 | > 348 µM |  | 

Compound | IC50 [1] | IC50 [2] | also measured
CC12CCC3(CCC#N)[C@@](C)(OO[C@]3(C)O1)O2 | > 376 µM |  | 
C1COC(OOC23CC4CC(CC(C4)C2)C3)C1 (stereo not given) | > 126 µM |  | 
CCOC(=O)CCC(OOC(C)(C)C)(C(C)=O)C(C)=O | > 104 µM |  | 
CC(=O)C(C)(OOC(C)(C)C)C(C)=O | > 795 µM |  | 
CCOC(=O)C(Cc1ccccc1)(OOC(C)(C)C)C(C)=O (stereo not given) | 15.1 µM |  | 
CCCCC(OOC(C)(C)C)(C(C)=O)C(=O)OCC (stereo not given) | 26.5 µM |  | 
CCOC(=O)C(CCC#N)(OOC(C)(C)C)C(C)=O (stereo not given) | > 111 µM |  | 
CCOC(=O)C(Cc1ccccc1)(OOC(C)(C)C)C(=O)OCC | 14.6 µM | 59.1 µM | 
CCOC(=O)C(C#N)(Cc1ccc(Cl)cc1)OOC(C)(C)C (stereo not given) | 9 µM | > 127 µM | 
CCOC(=O)C(C#N)(CC(C)=O)OOC(C)(C)C (stereo not given) | 37.8 µM |  | 
C=CCC(C#N)(OOC(C)(C)C)C(=O)OCC (stereo not given) | 43.2 µM |  | 
CCOC(=O)C(C#N)(Cc1ccccc1)OOC(C)(C)C (stereo not given) | 67.7 µM |  | 
CC(C)(C)OOC(C#N)(C#N)Cc1ccc(Cl)cc1 | 3.9 µM | 19.3 µM | IC50 [7]: 17.9 µM
CC(C)(C)OOC(C#N)(C#N)Cc1ccccc1 | 5 µM | 14.7 µM | Ratio IC50 [3]: 6.4; IC50 [4]: 99 µM; Activity [5]: 0%; Activity [6]: 0%
COc1ccc(CC(C#N)(C#N)OOC(C)(C)C)cc1 | 8 µM | 40.6 µM | 
CC(C)(C)OOC(C#N)(C#N)C1CCCC1 | 10.7 µM | 123 µM | 
CCOC(=O)CC(C)C(C#N)(C#N)OOC(C)(C)C (stereo not given) | 157 µM |  | 
CC(C)C(C#N)(C#N)OOC(C)(C)C | 293 µM |  | 
C[C@]12OO[C@](C)(OO1)C2C12CC3CC(CC(C3)C1)C2 (stereo not given in full) | 0.1 µM | 0.3 µM | IC50 [8]: 1.2 µM; IC50 [9]: 0.4 µM; Ratio IC50 [3]: 5.7; IC50 [4]: 1.7 µM; selectivity ratio [10]: 2; Activity [11]: 43.1%; Activity [5]: 77.8%; Activity [6]: 75.4%; Activity [12]: 50%
CC(c1ccc(Cl)cc1)C1[C@]2(C)OO[C@@]1(C)OO2 (stereo not given in full) | 0.4 µM | 35.5 µM | IC50 [7]: 25.3 µM
Cc1ccc(C(C)C2[C@]3(C)OO[C@@]2(C)OO3)cc1 (stereo not given in full) | 0.6 µM | 30.9 µM | IC50 [7]: 41.2 µM
C[C@]12OO[C@](C)(OO1)C2CCC(=O)NC12CC3CC(CC(C3)C1)C2 (stereo not given in full) | 0.8 µM | 33.3 µM | IC50 [7]: 39.3 µM
CC(c1ccc(Br)cc1)C1[C@]2(C)OO[C@@]1(C)OO2 (stereo not given in full) | 1 µM | 33.6 µM | IC50 [7]: 47.7 µM
CC(c1ccccc1)C1[C@]2(C)OO[C@@]1(C)OO2 (stereo not given in full) | 1.1 µM | 18.8 µM | Ratio IC50 [3]: 0.1; IC50 [4]: 2.2 µM; IC50 [7]: 12.9 µM; Activity [5]: 4.6%; Activity [6]: 5%
Cc1ccc(CC2[C@]3(C)OO[C@@]2(C)OO3)cc1 (stereo not given in full) | 1.2 µM | 40 µM | IC50 [7]: > 127 µM
C[C@H]1[C@H](OC(=O)CCC(=O)O)O[C@@H]2O[C@@]3(C)CC[C@H]4[C@H](C)CC[C@@H]1[C@@]24OO3 [ARTESUNATE] | 4.97 µM | 38.7 µM | IC50 [8]: 6.8 µM; IC50 [9]: 3.2 µM; Ratio IC50 [3]: 0.04; IC50 [4]: 1.5 µM; IC50 [7]: 38.7 µM; selectivity ratio [10]: 2
O=C(C1CCCCC1)N1CC(=O)N2CCc3ccccc3C2C1 (stereo not given) [PRAZIQUANTEL] | 2.2 µM |  | IC50 [4]: > 96 µM

— ChEMBL document CHEMBL2169849, “Identification of antischistosomal leads by evaluating bridged 1,2,4,5-tetraoxanes, alphaperoxides, and tricyclic monoperoxides” (J Med Chem, 2012)
